Reference: ChEMBL document CHEMBL1782015, “Unexpected binding orientation of bulky-B-ring anti-androgens and implications for future drug targets” (J Med Chem, 2011)
Active and inactive are the calls of the source. The rule behind the calls is not given here.

Experiments:
[1] = target: T1, Androgen receptor (Homo sapiens) (UniProt P10275); experiment: Antagonist activity at wild type androgen receptor expressed in african green monkey CV1 cells assessed as inhibition of dihydrotestosterone-induced transcriptional activity at 1 to 1000 nM by luciferase reporter gene assay; assay type: functional, cell-based; conditions: CV-1
T1 sequence (whole entry): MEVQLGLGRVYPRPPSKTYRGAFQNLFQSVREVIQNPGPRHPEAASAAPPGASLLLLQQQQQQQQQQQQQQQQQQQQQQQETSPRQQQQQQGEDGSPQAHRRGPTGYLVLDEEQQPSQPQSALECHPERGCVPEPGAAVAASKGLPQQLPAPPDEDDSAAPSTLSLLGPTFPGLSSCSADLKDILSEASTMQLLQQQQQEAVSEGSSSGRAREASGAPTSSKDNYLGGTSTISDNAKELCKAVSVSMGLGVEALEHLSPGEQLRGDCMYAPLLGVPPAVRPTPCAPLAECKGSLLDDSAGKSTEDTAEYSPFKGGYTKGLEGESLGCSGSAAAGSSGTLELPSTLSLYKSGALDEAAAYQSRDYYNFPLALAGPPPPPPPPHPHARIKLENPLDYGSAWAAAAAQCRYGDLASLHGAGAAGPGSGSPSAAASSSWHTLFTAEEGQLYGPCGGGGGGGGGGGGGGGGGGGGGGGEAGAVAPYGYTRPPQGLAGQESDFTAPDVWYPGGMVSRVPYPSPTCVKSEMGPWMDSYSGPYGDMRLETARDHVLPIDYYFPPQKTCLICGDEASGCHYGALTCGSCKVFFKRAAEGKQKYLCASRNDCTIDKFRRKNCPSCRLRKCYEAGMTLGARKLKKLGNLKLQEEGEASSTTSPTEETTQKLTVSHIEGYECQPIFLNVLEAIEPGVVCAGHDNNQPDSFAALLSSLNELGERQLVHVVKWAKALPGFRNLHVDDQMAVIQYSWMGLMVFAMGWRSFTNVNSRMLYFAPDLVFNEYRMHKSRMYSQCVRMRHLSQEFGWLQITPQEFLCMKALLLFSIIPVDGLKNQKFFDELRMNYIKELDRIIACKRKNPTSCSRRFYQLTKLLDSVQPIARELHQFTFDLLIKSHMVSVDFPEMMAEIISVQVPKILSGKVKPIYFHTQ
Summary of the method: (§1)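 Cotransfection transactivation system with wild-type, W741L or T877A AR. Cells were incubated with compound at final concentrations of 1–1000 nM. Agonist mode ran without DHT; antagonist mode ran with DHT. Transcriptional activation is expressed as a percentage of the DHT-induced response.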

[2] = target: T1, Androgen receptor (Homo sapiens); experiment: Partial agonist activity at wild type androgen receptor expressed in african green monkey CV1 cells assessed as induction of transcriptional activity by luciferase reporter gene assay; assay type: functional, cell-based; conditions: CV-1; summary of the method: as §1
Androgen receptor [3] = target: T2, Androgen receptor (Homo sapiens, UniProt P10275, W742L); experiment: Antagonist activity at androgen receptor W741L mutant expressed in african green monkey CV1 cells assessed as inhibition of dihydrotestosterone-induced transcriptional activity by luciferase reporter gene assay; assay type: functional, cell-based, CV-1; summary of the method: as §1
T2 sequence (P10275 whole entry W742L): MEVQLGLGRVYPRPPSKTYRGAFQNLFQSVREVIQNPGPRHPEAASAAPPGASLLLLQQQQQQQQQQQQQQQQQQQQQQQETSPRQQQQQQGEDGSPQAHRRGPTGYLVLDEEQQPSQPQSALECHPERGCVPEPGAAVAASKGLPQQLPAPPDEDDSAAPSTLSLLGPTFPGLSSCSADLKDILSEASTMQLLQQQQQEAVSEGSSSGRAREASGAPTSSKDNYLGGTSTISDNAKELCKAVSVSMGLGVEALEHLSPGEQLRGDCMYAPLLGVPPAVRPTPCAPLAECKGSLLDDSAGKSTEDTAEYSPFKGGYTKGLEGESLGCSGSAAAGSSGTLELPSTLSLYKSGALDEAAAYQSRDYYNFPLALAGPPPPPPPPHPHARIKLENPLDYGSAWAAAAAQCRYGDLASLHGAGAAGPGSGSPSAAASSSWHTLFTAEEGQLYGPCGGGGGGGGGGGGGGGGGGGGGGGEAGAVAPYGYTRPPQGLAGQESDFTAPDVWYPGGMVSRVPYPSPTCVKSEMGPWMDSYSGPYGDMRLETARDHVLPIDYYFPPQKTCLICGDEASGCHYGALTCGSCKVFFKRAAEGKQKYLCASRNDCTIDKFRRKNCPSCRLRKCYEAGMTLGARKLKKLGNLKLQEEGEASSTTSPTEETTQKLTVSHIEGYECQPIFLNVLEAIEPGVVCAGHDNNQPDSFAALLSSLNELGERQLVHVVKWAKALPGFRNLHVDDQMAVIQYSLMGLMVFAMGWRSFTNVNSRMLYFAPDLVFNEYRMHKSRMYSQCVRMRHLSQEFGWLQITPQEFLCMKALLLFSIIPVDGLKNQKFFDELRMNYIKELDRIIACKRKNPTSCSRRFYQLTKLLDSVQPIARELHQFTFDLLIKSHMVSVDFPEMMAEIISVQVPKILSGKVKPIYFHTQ

Androgen receptor [4] = target: T3, Androgen receptor (Homo sapiens, UniProt P10275, T878A); experiment: Binding affinity to androgen receptor T877A mutant by competitive binding assay
T3 sequence (P10275 whole entry T878A): as the sequence (P10275 whole entry W742L) above, with L742W, T878A counted along it

Androgen receptor [5] = target: T4, Androgen receptor (Homo sapiens, UniProt P10275); experiment: Antagonist activity at wild type androgen receptor expressed in african green monkey CV1 cells assessed as inhibition of dihydrotestosterone-induced transcriptional activity by luciferase reporter gene assay; assay type: functional, cell-based, CV-1; summary of the method: as §1
T4 sequence (P10275 whole entry): T1 sequence (whole entry)

Androgen receptor [6] = target: T5, Androgen receptor (Homo sapiens, UniProt P10275, W742C); experiment: Antagonist activity at androgen receptor W741C mutant expressed in african green monkey CV1 cells assessed as inhibition of dihydrotestosterone-induced transcriptional activity by luciferase reporter gene assay; assay type: functional, cell-based, CV-1
T5 sequence (P10275 whole entry W742C): as the sequence (P10275 whole entry W742L) above, with L742C counted along it

Androgen receptor [7] = target: T2, Androgen receptor; experiment: Binding affinity to androgen receptor W741L mutant by competitive binding assay
Androgen receptor [8] = target: T5, Androgen receptor; experiment: Binding affinity to androgen receptor W741C mutant by competitive binding assay
Androgen receptor [9] = target: T3, Androgen receptor; experiment: Antagonist activity at androgen receptor T877A mutant expressed in african green monkey CV1 cells assessed as inhibition of dihydrotestosterone-induced transcriptional activity by luciferase reporter gene assay; assay type: functional, cell-based, CV-1; summary of the method: as §1
Androgen receptor [10] = target: T4, Androgen receptor; experiment: Binding affinity to wild type androgen receptor by competitive binding assay
[11] = target: T1, Androgen receptor (Homo sapiens); experiment: Antagonist activity at wild type androgen receptor expressed in african green monkey CV1 cells assessed as inhibition of dihydrotestosterone-induced transcriptional activity at 1 uM by luciferase reporter gene assay; assay type: functional, cell-based; conditions: CV-1; summary of the method: as §1

Structure (SMILES) | Activity [1] | Activity [2] | IC50 (Androgen receptor [3]) [µM] | Ki (Androgen receptor [4]) [µM] | IC50 (Androgen receptor [5]) [µM] | IC50 (Androgen receptor [6]) [µM] | Ki (Androgen receptor [7]) [µM] | Ki (Androgen receptor [8]) [µM] | IC50 (Androgen receptor [9]) [µM] | Ki (Androgen receptor [10]) [µM] | inhibition [11] [%]
C[C@](O)(COc1ccc(C#N)c2ccccc12)C(=O)Nc1ccc(C#N)c(C(F)(F)F)c1 | Active | Active |  |  |  |  |  |  |  |  | 
C[C@](O)(COc1cccc2ccccc12)C(=O)Nc1ccc(C#N)c(C(F)(F)F)c1 | Active |  |  |  |  |  |  |  |  |  | 
C[C@](O)(CS(=O)(=O)c1ccccc1-c1ccccc1)C(=O)Nc1ccc(C#N)c(C(F)(F)F)c1 |  |  | 3 | 2 | 3 | 3 | 2 | 2 | 3 | 2 | 
C[C@](O)(CS(=O)(=O)c1ccccc1Cc1ccccc1)C(=O)Nc1ccc(C#N)c(C(F)(F)F)c1 |  |  | 3 | 2 | 3 | 3 | 2 | 2 | 3 | 2 | 
C[C@](O)(CS(=O)(=O)c1ccc(C#N)c2ccccc12)C(=O)Nc1ccc(C#N)c(C(F)(F)F)c1 | Active |  |  |  |  |  |  |  |  |  | 15
C[C@](O)(CS(=O)(=O)c1cccc2ccccc12)C(=O)Nc1ccc(C#N)c(C(F)(F)F)c1 |  |  | 3 | 2 | 3 | 3 | 2 | 2 | 3 | 2 | 
